Test results as given in ChEMBL document CHEMBL1122430, “Nucleosides. 123. Synthesis of antiviral nucleosides: 5-substituted 1-(2-deoxy-2-halogeno-beta-D-arabinofuranosyl)cytosines and -uracils. Some structure-activity relationships” (1983).

Tests used:
Assay type in all cases: functional
[1] = tested on: Human alphaherpesvirus 2; experiment: Antiherpetic activity against HSV-2; conditions: read-out: ED50 (the source's name)
Outline: (§1)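 Plaque-reduction assay on Vero cell monolayers infected with HSV-1 or HSV-2 (strain G). ED50 is the dose that cuts plaque number by 50%.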

[2] = tested on: Lymphocytic cell line; experiment: Inhibition of growth of normal human lymphocytic cells; conditions: read-out: ID50 (the source's name)
[3] = tested on: Human alphaherpesvirus 1; experiment: Antiherpetic activity against HSV-1; conditions: read-out: ED50 (the source's name); outline: as §1
[4] = Homo sapiens, Lymphocytic cell line

Row | SMILES | EC50 ([1]; Human alphaherpesvirus 2) [nM] | IC50 [2, 4] [nM] | EC50 ([3]; Human alphaherpesvirus 1) [nM] | EC50 [1] [nM] | IC50 [2] [nM] | EC50 [3] [nM]
1 | Cc1cn([C@@H]2O[C@H](CO)[C@@H](O)[C@@H]2F)c(=O)nc1N | 800 | 800 | 640 | – | – | –
2 | O=c1[nH]c(=O)n([C@@H]2O[C@H](CO)[C@@H](O)[C@H]2F)cc1I | 55 | 3300 | 25 | – | – | –
3 | O=c1ccn([C@@H]2O[C@H](CO)[C@@H](O)[C@H]2F)c(=O)[nH]1 | 6000 | > 100000 | 800 | – | – | –
4 | O=c1[nH]c(=O)n([C@H]2O[C@@H](CO)[C@H](O)[C@H]2F)cc1Br | 70 | 900 | 110 | – | – | –
5 | Nc1nc(=O)n([C@H]2O[C@@H](CO)[C@H](O)[C@H]2F)cc1Br | 20 | 5000 | 190 | – | – | –
6 | Nc1nc(=O)n([C@@H]2O[C@H](CO)[C@@H](O)[C@@H]2Cl)cc1Br | > 100000 | > 100000 | > 100000 | – | – | –
7 | Nc1nc(=O)n([C@@H]2O[C@H](CO)[C@@H](O)[C@@H]2Cl)cc1I | 90 | 3500 | 3400 | – | – | –
8 | Cc1cn([C@@H]2O[C@H](CO)[C@@H](O)[C@@H]2Cl)c(=O)nc1N | 220 | 20000 | > 100000 | – | – | –
9 | Cc1cn([C@@H]2O[C@H](CO)[C@@H](O)[C@@H]2Br)c(=O)[nH]c1=O | > 100000 | 8000 | > 100000 | – | – | –
10 | Cc1cn([C@@H]2O[C@H](CO)[C@@H](O)[C@@H]2Cl)c(=O)[nH]c1=O | > 100000 | > 100000 | > 100000 | – | – | –
11 | Nc1ccn([C@@H]2O[C@H](CO)[C@@H](O)[C@@H]2Cl)c(=O)n1 | 3800 | 6 | 110 | – | – | –
12 | Nc1ccn([C@@H]2O[C@H](CO)[C@@H](O)[C@@H]2Br)c(=O)n1 | 4400 | 200 | 3200 | – | – | –
13 | Nc1nc(=O)n([C@@H]2O[C@H](CO)[C@@H](O)[C@@H]2Br)cc1I | 2200 | 200 | 9500 | – | – | –
14 | Cc1cn([C@@H]2O[C@H](CO)[C@@H](O)[C@@H]2Br)c(=O)nc1N | 26200 | 34000 | > 100000 | – | – | –
15 | Nc1nc(=O)n([C@@H]2O[C@H](CO)[C@@H](O)[C@@H]2Br)cc1Br | > 100000 | 4500 | > 100000 | – | – | –
16 | Nc1ccn([C@@H]2O[C@H](CO)[C@@H](O)[C@@H]2F)c(=O)n1 | 300 | 600 | 120 | – | – | –
17 | Nc1nc(=O)n([C@@H]2O[C@H](CO)[C@@H](O)[C@H]2F)cc1I (stereo in doubt; 3A) | – | – | – | 10 | 8600 | 10
18 | Nc1nc(=O)n([C@@H]2O[C@H](CO)[C@@H](O)[C@H]2F)cc1I (stereo in doubt; 9) | – | – | – | 27400 | 1900 | 17900
19 | Cc1cn([C@@H]2O[C@H](CO)[C@@H](O)[C@@H]2F)c(=O)[nH]c1=O [5-METHYL-2'-FLUOROARAURACIL] | 13 | 1000 | 13 | – | – | –
